Experimental data published in ChEMBL document CHEMBL4266027, “Cyanobufalins: Cardioactive Toxins from Cyanobacterial Blooms” (J Nat Prod, 2018).

Key:
BT-474 = assay: Cytotoxicity against human BT474 cells assessed as decrease in cell viability after 72 hrs by MTS assay; type: functional, cell-based; settings: BT-474, 72 h
Method in brief: (§1)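 Cell proliferation assay using the MTS reagent. Compounds were tested as a dilution series, and EC50 values were derived from the concentration–response data.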

SK-OV-3 = assay: Cytotoxicity against human SKOV3 cells assessed as decrease in cell viability after 72 hrs by MTS assay; type: functional, cell-based; settings: SK-OV-3, 72 h; method in brief: as §1
PANC-1 = assay: Cytotoxicity against human PANC1 cells assessed as decrease in cell viability after 72 hrs by MTS assay; type: functional, cell-based; settings: PANC-1, 72 h; method in brief: as §1
HCT-116 = assay: Cytotoxicity against human HCT116 cells assessed as decrease in cell viability after 72 hrs by MTS assay; type: functional, cell-based; settings: HCT-116, 72 h; method in brief: as §1
HepG2 = assay: Cytotoxicity against human HepG2 cells assessed as decrease in cell viability after 72 hrs by MTS assay; type: functional, cell-based; settings: HepG2, 72 h; method in brief: as §1
DU-145 = assay: Cytotoxicity against human DU145 cells assessed as decrease in cell viability after 72 hrs by MTS assay; type: functional, cell-based; settings: DU-145, 72 h; method in brief: as §1
HT-1080 = assay: Cytotoxicity against human HT1080 cells assessed as decrease in cell viability after 72 hrs by MTS assay; type: functional, cell-based; settings: HT-1080, 72 h; method in brief: as §1
MES-SA = assay: Cytotoxicity against human MESSA cells assessed as decrease in cell viability after 72 hrs by MTS assay; type: functional, cell-based; method in brief: as §1
MES-SA/Dx5 = assay: Cytotoxicity against human MES-SA/Dx5 cells assessed as decrease in cell viability after 72 hrs by MTS assay; type: functional, cell-based; settings: MES-SA/Dx5, 72 h; method in brief: as §1
786-0 = assay: Cytotoxicity against human 786-O cells assessed as decrease in cell viability after 72 hrs by MTS assay; type: functional, cell-based; settings: 786-0, 72 h; method in brief: as §1
Daudi = assay: Cytotoxicity against human Daudi cells assessed as decrease in cell viability after 72 hrs by MTS assay; type: functional, cell-based; method in brief: as §1
THP-1 = assay: Cytotoxicity against human THP1 cells assessed as decrease in cell viability after 72 hrs by MTS assay; type: functional, cell-based; settings: THP-1, 72 h; method in brief: as §1
HeLa = assay: Cytotoxicity against human HeLa cells assessed as decrease in cell viability after 72 hrs by MTS assay; type: functional, cell-based; method in brief: as §1
MCF7 = assay: Cytotoxicity against human MCF7 cells assessed as decrease in cell viability after 72 hrs by MTS assay; type: functional, cell-based; settings: MCF7, 72 h; method in brief: as §1
BXPC-3 = assay: Cytotoxicity against human BxPC3 cells assessed as decrease in cell viability after 72 hrs by MTS assay; type: functional, cell-based; settings: BXPC-3, 72 h; method in brief: as §1
LoVo = assay: Cytotoxicity against human LoVo cells assessed as decrease in cell viability after 72 hrs by MTS assay; type: functional, cell-based; method in brief: as §1
[1] = Cytotoxicity against human LOX cells assessed as decrease in cell viability after 72 hrs by MTS assay; type: functional, cell-based; method in brief: as §1
U-87 MG = assay: Cytotoxicity against human U87MG cells assessed as decrease in cell viability after 72 hrs by MTS assay; type: functional, cell-based, U-87MG ATCC; method in brief: as §1
NCI-N87 = assay: Cytotoxicity against human NCI-N87 cells assessed as decrease in cell viability after 72 hrs by MTS assay; type: functional, cell-based; settings: NCI-N87, 72 h; method in brief: as §1
A549 = assay: Cytotoxicity against human A549 cells assessed as decrease in cell viability after 72 hrs by MTS assay; type: functional, cell-based; settings: A549, 72 h; method in brief: as §1
NCI-H1975 = assay: Cytotoxicity against human NCI-H1975 cells assessed as decrease in cell viability after 72 hrs by MTS assay; type: functional, cell-based; settings: NCI-H1975, 72 h; method in brief: as §1
MV4-11 = assay: Cytotoxicity against human MV411 cells assessed as decrease in cell viability after 72 hrs by MTS assay; type: functional, cell-based; settings: MV4-11, 72 h; method in brief: as §1
MDA-MB-468 = assay: Cytotoxicity against human MDA-MB-468 cells assessed as decrease in cell viability after 72 hrs by MTS assay; type: functional, cell-based; settings: MDA-MB-468, 72 h; method in brief: as §1
HUVEC = assay: Cytotoxicity against human HUVEC cells assessed as decrease in cell viability after 72 hrs by MTS assay; type: cell-based; method in brief: as §1
MRC5 = assay: Cytotoxicity against human MRC5 cells assessed as decrease in cell viability after 72 hrs by MTS assay; type: cell-based; settings: MRC5, 72 h; method in brief: as §1
H22 = assay: Cytotoxicity against mouse H22 cells assessed as decrease in cell viability after 72 hrs by MTS assay; type: functional, cell-based; settings: H22, 72 h; method in brief: as §1
CCRF S-180 = assay: Cytotoxicity against mouse S180 cells assessed as decrease in cell viability after 72 hrs by MTS assay; type: functional, cell-based; settings: CCRF S-180, 72 h; method in brief: as §1

`CC1(C)[C@@H](OC(N)=O)C=C[C@]2(C=O)[C@H]3CC[C@]4(C)[C@@H](c5ccc(=O)oc5)[C@@H](Cl)C[C@]4(O)C3=CC[C@@H]12` gave an EC50 (BT-474) of 3.7 nM, an EC50 (SK-OV-3) of 6 nM and an EC50 (PANC-1) of 2.1 nM. For the same compound, the EC50 (HCT-116) was 6 nM, the EC50 (HepG2) was 5.8 nM and the EC50 (DU-145) was 5.2 nM. The EC50 (HT-1080) was 5.4 nM, the EC50 (MES-SA) was 6.8 nM and the EC50 (MES-SA/Dx5) was 5.8 nM. For the same compound, the EC50 (786-0) was 2.3 nM, the EC50 (Daudi) was 3.3 nM and the EC50 (THP-1) was 4.3 nM. For the same compound, the EC50 (HeLa) was 4.7 nM, the EC50 (MCF7) was 15 nM and the EC50 (BXPC-3) was 5.7 nM. It also gave an EC50 (LoVo) of 5.6 nM, an EC50 [1] of 3.7 nM and an EC50 (U-87 MG) of 5.7 nM. For the same compound, the EC50 (NCI-N87) was 5.8 nM, the EC50 (A549) was 3.7 nM and the EC50 (NCI-H1975) was 3.1 nM. It also gave an EC50 (MV4-11) of 6.3 nM, an EC50 (MDA-MB-468) of 7 nM and an EC50 (HUVEC) of 9.7 nM. The EC50 (MRC5) was 2.4 nM, the EC50 (H22) was 4600 nM and the EC50 (CCRF S-180) was > 20000 nM.
